Assay results published in ChEMBL document CHEMBL4359825, “Synthesis of novel S-linked dihydroartemisinin derivatives and evaluation of their anticancer activity” (Eur J Med Chem, 2019).
Activity calls are given as the source filed them. The rule behind the calls is not given here.

Tests used:
MDA-MB-231 [1] = experiment: Anticancer activity against human MDA-MB-231 cells assessed as cell viability measured after 72 hrs by MTT assay (reference value: 100 +/- 20.0 %); assay type: functional; parameters: concentration or dose not given beside the values
A-431 [2] = experiment: Anticancer activity against human A431 cells assessed as cell viability measured after 72 hrs by MTT assay (reference value: 100 +/- 11.7 %); assay type: functional; parameters: concentration or dose not given beside the values
HeLa = experiment: Anticancer activity against human HeLa cells assessed as cell viability measured after 72 hrs by MTT assay (reference value: 100 +/- 11.5 %); assay type: functional; parameters: concentration or dose not given beside the values
HepG2 [3] = experiment: Anticancer activity against human HepG2 cells assessed as cell viability measured after 72 hrs by MTT assay (reference value: 100 +/- 6.5 %); assay type: functional; parameters: concentration or dose not given beside the values
PC-3 [4] = experiment: Anticancer activity against human PC3 cells assessed as cell viability measured after 72 hrs by MTT assay (reference value: 100 +/- 18.8 %); assay type: functional; parameters: concentration or dose not given beside the values
A549 = experiment: Anticancer activity against human A549 cells assessed as cell viability measured after 72 hrs by MTT assay (reference value: 100 +/- 9.6 %); assay type: functional; parameters: concentration or dose not given beside the values
LNCaP = experiment: Anticancer activity against human LNCAP cells assessed as cell viability measured after 72 hrs by MTT assay (reference value: 100 +/- 5.0 %); assay type: functional; parameters: concentration or dose not given beside the values
[5] = Solubility of compound in water; assay type: physicochemical; details: buffer
[6] = Elimination half-life in Sprague-Dawley rat at 10 mg/kg administered as iv bolus dose by EC-HPLC analysis; assay type: ADME, organism-based; details: in vivo, read-out: beta t1/2
PC-3 [7] = experiment: Induction of apoptosis in human PC3 cells assessed as nuclear condensation at 3 to 10 uM after 72 hrs by Hoechst 33342 staining based fluorescence microscopy; assay type: functional, cell-based
Outline: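 PC-3 cells treated 72 h with 3 or 10 μM, stained with Hoechst 33342 for 15 min at room temperature in the dark, washed with PBS, and nuclei examined by fluorescence microscopy for condensation.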

PC-3 [8] = experiment: Anticlonogenic activity against human PC3 cells assessed as reduction in colony formation at 10 uM incubated for 72 hrs supplemented with fresh medium containing measured after 15 days by colony formation assay; assay type: functional, cell-based
Outline: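 Clonogenic assay: PC-3 seeded at 500 cells/well in six-well plates, allowed to adhere overnight, then treated. Medium and compound renewed every 72 h over 15 days. Colonies fixed with 3.7% formaldehyde for 20 min, stained with 0.4% crystal violet and counted. Three experiments, each in quadruplicate, expressed as fold change versus control.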

PC-3 [9] = experiment: Effect on Pin1 expression in human PC3 cells at 0.1 to 10 uM measured after 72 hrs by Western blot analysis; assay type: functional, cell-based
Outline: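 Western blot: PC-3 seeded 1.25 × 10^5/well, exposed to 0.1–10 μM for 72 h. Lysed in 2× SDS buffer and sonicated; 20–25 μg protein run on 12% SDS gel, transferred to PVDF, blocked in 5% BSA/TBST. Primary antibodies overnight, secondary 1 h; ECL detection, β-actin loading control.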

PC-3 [10] = experiment: Cell cycle arrest in human PC3 cells assessed as accumulation at S phase at 3 uM measured after 48 hrs by RNase/propidium iodide staining based flow cytometry analysis (reference value: 42.03 %); assay type: functional
PC-3 [11] = experiment: Cell cycle arrest in human PC3 cells assessed as accumulation at G0/G1 phase at 10 uM measured after 48 hrs by RNase/propidium iodide staining based flow cytometry analysis (reference value: 35.13 %); assay type: functional
PC-3 [12] = experiment: Cell cycle arrest in human PC3 cells assessed as accumulation at G2/M phase at 3 uM measured after 48 hrs by RNase/propidium iodide staining based flow cytometry analysis (reference value: 22.84 %); assay type: functional
PC-3 [13] = experiment: Cell cycle arrest in human PC3 cells assessed as accumulation at S phase at 10 uM measured after 48 hrs by RNase/propidium iodide staining based flow cytometry analysis (reference value: 42.03 %); assay type: functional
PC-3 [14] = experiment: Induction of apoptosis in human PC3 cells assessed as loss of cell morphology at 3 to 10 uM after 72 hrs by phase contrast microscopy; assay type: functional, cell-based
Outline: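 PC-3 cells in exponential growth exposed to 3 or 10 μM for 72 h, washed gently with PBS, and apoptotic morphology recorded by phase-contrast microscopy.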

PC-3 [15] = experiment: Cell cycle arrest in human PC3 cells assessed as accumulation at G0/G1 phase at 3 uM measured after 48 hrs by RNase/propidium iodide staining based flow cytometry analysis (reference value: 35.13 %); assay type: functional
PC-3 [16] = experiment: Cell cycle arrest in human PC3 cells assessed as accumulation at G2/M phase at 10 uM measured after 48 hrs by RNase/propidium iodide staining based flow cytometry analysis (reference value: 22.84 %); assay type: functional
PC-3 [17] = experiment: Anticancer activity against human PC3 cells assessed as reduction in cell viability measured after 72 hrs by MTT assay; assay type: functional, cell-based; details: PC-3, 72 h
MDA-MB-231 [18] = experiment: Anticancer activity against human MDA-MB-231 cells assessed as reduction in cell viability measured after 72 hrs by MTT assay; assay type: functional, cell-based; details: MDA-MB-231, 72 h
A-431 [19] = experiment: Anticancer activity against human A431 cells assessed as reduction in cell viability measured after 72 hrs by MTT assay; assay type: functional, cell-based; details: A-431, 72 h
HepG2 [20] = experiment: Anticancer activity against human HepG2 cells assessed as reduction in cell viability measured after 72 hrs by MTT assay; assay type: functional, cell-based; details: HepG2, 72 h

SMILES	Activity (MDA-MB-231 [1]) [%]	Activity (A-431 [2]) [%]	Activity (HeLa) [%]	Activity (HepG2 [3]) [%]	Activity (PC-3 [4]) [%]	Activity (A549) [%]	Activity (LNCaP) [%]	other results
C[C@H]1[C@H](Sc2ccc(Cl)cc2)O[C@@H]2O[C@@]3(C)CC[C@H]4[C@H](C)CC[C@@H]1[C@@]24OO3	97	42	48	42	70	55	37	
CCCCS[C@@H]1O[C@@H]2O[C@@]3(C)CC[C@H]4[C@H](C)CC[C@@H]([C@H]1C)[C@@]24OO3	90	86	82	92	92	96	90	
COC(=O)CS[C@@H]1O[C@@H]2O[C@@]3(C)CC[C@H]4[C@H](C)CC[C@@H]([C@H]1C)[C@@]24OO3	98	75	79	80	32	91	60	
C[C@H]1[C@@H](O)O[C@@H]2O[C@@]3(C)CC[C@H]4[C@H](C)CC[C@@H]1[C@@]24OO3 [ARTENIMOL]								solubility [5]: Soluble; half-life [6]: < 1 h
C[C@H]1[C@@H](Sc2ccc3ccccc3n2)O[C@@H]2O[C@@]3(C)CC[C@H]4[C@H](C)CC[C@@H]1[C@@]24OO3	78	44	63	72	39	87	41	
C[C@H]1[C@H](Sc2ccc3ccccc3n2)O[C@@H]2O[C@@]3(C)CC[C@H]4[C@H](C)CC[C@@H]1[C@@]24OO3	90	93	87	96	33	100	77	
C[C@H]1[C@H](Sc2ccc([N+](=O)[O-])cc2)O[C@@H]2O[C@@]3(C)CC[C@H]4[C@H](C)CC[C@@H]1[C@@]24OO3	98	44	50	56	50	70	46	
COC(=O)Cc1ccc(SC2O[C@@H]3O[C@@]4(C)CC[C@H]5[C@H](C)CC[C@@H]([C@H]2C)[C@@]35OO4)cc1 (stereo not given in full)	96	52	43	67	31	74	31	
CCCCS[C@H]1O[C@@H]2O[C@@]3(C)CC[C@H]4[C@H](C)CC[C@@H]([C@H]1C)[C@@]24OO3	71	47	49	52	33	79	47	
C[C@H]1[C@@H](Sc2nnnn2C)O[C@@H]2O[C@@]3(C)CC[C@H]4[C@H](C)CC[C@@H]1[C@@]24OO3	86	97	93	93	28	100	97	
C[C@H]1[C@H](Sc2ccc(C(=O)O)cc2)O[C@@H]2O[C@@]3(C)CC[C@H]4[C@H](C)CC[C@@H]1[C@@]24OO3	95	58	60	64	84	79	47	
C[C@@H]1CC[C@H]2[C@@H](C)C(=O)O[C@@H]3O[C@@]4(C)CC[C@@H]1[C@]32OO4 [ARTEMISININ]								Activity (PC-3 [7]): Active; Activity (PC-3 [8]): Active; Activity (PC-3 [9]): inactive; Activity (PC-3 [10]): 44.42%; Activity (PC-3 [11]): 35.55%; Activity (PC-3 [12]): 22.1%; Activity (PC-3 [13]): 48.38%; Activity (PC-3 [14]): Active; Activity (PC-3 [15]): 33.48%; Activity (PC-3 [16]): 16.07%
C[C@H]1[C@@H](Sc2ccc(Cl)cc2)O[C@@H]2O[C@@]3(C)CC[C@H]4[C@H](C)CC[C@@H]1[C@@]24OO3	70	36	41	36	99	52	37	
COC(=O)CS[C@H]1O[C@@H]2O[C@@]3(C)CC[C@H]4[C@H](C)CC[C@@H]([C@H]1C)[C@@]24OO3	99	77	80	94	44	97	71	
CCCCCCS[C@@H]1O[C@@H]2O[C@@]3(C)CC[C@H]4[C@H](C)CC[C@@H]([C@H]1C)[C@@]24OO3	72	35	44	35	90	70	36	
C[C@H]1[C@H](Sc2nnnn2C)O[C@@H]2O[C@@]3(C)CC[C@H]4[C@H](C)CC[C@@H]1[C@@]24OO3	75	87	95	95	47	89	78	
CCCCCCS[C@H]1O[C@@H]2O[C@@]3(C)CC[C@H]4[C@H](C)CC[C@@H]([C@H]1C)[C@@]24OO3	39	45	49	41	39	55	46	IC50 (PC-3 [17]): 5.8 µM; IC50 (MDA-MB-231 [18]): 3.94 µM; IC50 (A-431 [19]): 3.99 µM; IC50 (HepG2 [20]): 10.7 µM
C[C@H]1[C@@H](Sc2cccc(C(=O)O)c2)O[C@@H]2O[C@@]3(C)CC[C@H]4[C@H](C)CC[C@@H]1[C@@]24OO3	97	90	58	60	41	89	43	
C[C@H]1[C@@H](Sc2ccc(C(=O)O)cc2)O[C@@H]2O[C@@]3(C)CC[C@H]4[C@H](C)CC[C@@H]1[C@@]24OO3	64	31	55	45	32	76	41	
